In ChEMBL document CHEMBL1123429, “Influence of alkyl chain ramification on estradiol receptor binding affinity and intrinsic activity of 1,2-dialkylated 1,2-bis(4- or 3-hydroxyphenyl)ethane estrogens and antiestrogens” (J Med Chem, 1986):
Each block holds one compound with its values, some of them ahead of it.

How the values were obtained:
[1] = molecular target: T1, Estrogen receptor (Mus musculus) (UniProt O08537+P19785)
[2] = molecular target: Estrogen receptor (Bos taurus) (UniProt Q9XSB5+P49884); test: Relative binding affinity (RBA) for calf uterine estrogen receptor; type: protein assay
Method in brief: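 Displacement of [³H]estradiol from calf uterine cytosol; incubated 16 h at 4 °C. Dextran-coated charcoal stops incubation; after centrifugation, supernatant radioactivity counted. Six competitor concentrations spanning 50% competition; % bound vs log concentration plotted to obtain concentrations halving binding for unlabeled estradiol and test compound, giving RBA. Mean of four determinations.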

[3] = molecular target: T1, Estrogen receptor (Mus musculus); test: Inhibition of estrone-stimulated uterine growth in immature mice at 30 ug; type: functional
Method in brief: (§1)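 Immature female NMRI mice, 20 days old (15.0 ± 2.5 g), randomized into groups of 10. Compound in olive oil (0.1 mL) injected sc daily for 3 days together with estrone; uteri removed 24 h after the last injection, fixed in Bouin's solution, washed, dried and weighed. Effect expressed as uterus dry weight (mg)/body weight (g) × 100; inhibition of estrone-stimulated growth.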

[4] = molecular target: T1, Estrogen receptor (Mus musculus); test: Anti-uterotrophic effect in mice at 300 ug; type: functional
Method in brief: as §1

[5] = molecular target: T1, Estrogen receptor (Mus musculus); test: Inhibition of estrone-stimulated uterine growth in immature mice at 300 ug; type: functional
Method in brief: as §1

[6] = molecular target: T1, Estrogen receptor (Mus musculus); test: Anti-uterotrophic effect in mice at 30 ug; type: functional
Method in brief: as §1

[7] = molecular target: T1, Estrogen receptor (Mus musculus); test: Anti-uterotrophic effect in mice at 0 ug; type: functional
Method in brief: as §1

[8] = molecular target: T1, Estrogen receptor (Mus musculus); test: Anti-uterotrophic effect in mice at 100 ug; type: functional
Method in brief: as §1

[9] = molecular target: T1, Estrogen receptor (Mus musculus); test: Inhibition of estrone-stimulated uterine growth in immature mice at 10 ug; type: functional
Method in brief: as §1

[10] = molecular target: T1, Estrogen receptor (Mus musculus); test: Inhibition of estrone-stimulated uterine growth in immature mice at 100 ug; type: functional
Method in brief: as §1

[11] = molecular target: T1, Estrogen receptor (Mus musculus); test: Anti-uterotrophic effect in mice at 10 ug; type: functional
Method in brief: as §1

[12] = molecular target: T1, Estrogen receptor (Mus musculus); test: Anti-uterotrophic effect in mice at 3 ug; type: functional
Method in brief: as §1

[13] = molecular target: T1, Estrogen receptor (Mus musculus); test: Inhibition of estrone-stimulated uterine growth in immature mice at 3 ug; type: functional
Method in brief: as §1

T1 sequence (O08537 whole entry, looked up): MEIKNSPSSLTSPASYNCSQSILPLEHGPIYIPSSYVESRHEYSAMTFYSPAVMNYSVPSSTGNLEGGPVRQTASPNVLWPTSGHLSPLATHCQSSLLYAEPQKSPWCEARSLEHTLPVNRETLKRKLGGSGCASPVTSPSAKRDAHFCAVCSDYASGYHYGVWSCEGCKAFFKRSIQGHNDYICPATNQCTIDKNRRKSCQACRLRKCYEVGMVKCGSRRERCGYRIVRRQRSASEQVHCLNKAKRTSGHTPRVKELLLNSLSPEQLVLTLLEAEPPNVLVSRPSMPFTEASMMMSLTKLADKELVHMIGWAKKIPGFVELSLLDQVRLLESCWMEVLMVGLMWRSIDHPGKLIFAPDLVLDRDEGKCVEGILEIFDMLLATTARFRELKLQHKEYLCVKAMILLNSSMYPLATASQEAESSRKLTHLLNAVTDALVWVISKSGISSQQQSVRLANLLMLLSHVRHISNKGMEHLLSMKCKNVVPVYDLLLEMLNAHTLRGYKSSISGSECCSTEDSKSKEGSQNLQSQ
T1 sequence (P19785 whole entry, looked up): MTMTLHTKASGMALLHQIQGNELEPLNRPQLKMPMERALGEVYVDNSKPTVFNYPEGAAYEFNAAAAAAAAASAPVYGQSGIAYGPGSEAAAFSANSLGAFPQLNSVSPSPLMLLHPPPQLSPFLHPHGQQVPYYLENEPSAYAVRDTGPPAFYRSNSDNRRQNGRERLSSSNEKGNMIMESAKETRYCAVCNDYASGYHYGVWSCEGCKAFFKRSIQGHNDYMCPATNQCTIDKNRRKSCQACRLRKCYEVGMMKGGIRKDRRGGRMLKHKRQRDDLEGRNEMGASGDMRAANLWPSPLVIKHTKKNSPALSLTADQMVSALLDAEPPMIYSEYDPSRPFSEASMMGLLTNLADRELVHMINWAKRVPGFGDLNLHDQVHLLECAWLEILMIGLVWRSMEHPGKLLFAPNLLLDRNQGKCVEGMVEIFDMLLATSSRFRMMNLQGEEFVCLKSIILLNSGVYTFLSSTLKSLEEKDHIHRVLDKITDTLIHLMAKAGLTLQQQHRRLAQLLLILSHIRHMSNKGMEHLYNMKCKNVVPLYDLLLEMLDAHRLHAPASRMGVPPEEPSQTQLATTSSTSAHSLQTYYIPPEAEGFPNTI

- Effect [1]: 46.5
Compound: C[C@]12CC[C@@H]3c4ccc(O)cc4CC[C@H]3[C@@H]1CCC2=O

- relative binding affinity (RBA) [2]: 1.5
Compound: CC(C)(C)[C@H](c1ccc(O)cc1)[C@H](c1ccc(O)cc1)C(C)(C)C

- relative binding affinity (RBA) [2]: 30
Compound: CC(C)[C@@H](c1ccc(O)cc1)[C@@H](c1ccc(O)cc1)C(C)C

- inhibition [3]: 19%
- Effect [4]: 38.2
- inhibition [5]: 26%
- Effect [6]: 40.3
- Effect [7]: 14.5
- Effect [8]: 37.9
- inhibition [8]: 27%
- relative binding affinity (RBA) [2]: 0.5
Compound: CC(C)CC(c1cccc(O)c1)[C@H](CC(C)C)c1cccc(O)c1 (single isomer, unassigned)

- inhibition [9]: 14%
- Effect [4]: 33
- inhibition [5]: 42%
- inhibition ([5]; in the assay text read “30 ug” for “300 ug”): 18%
- Effect [6]: 40.8
- Effect [7]: 14.5
- inhibition [10]: 37%
- Effect [8]: 34.7
- Effect [11]: 42.1
- relative binding affinity (RBA) [2]: 4
Compound: CCC[C@H](c1cccc(O)c1)[C@@H](CCC)c1cccc(O)c1

- relative binding affinity (RBA) [2]: 3
Compound: CCC(C)[C@@H](c1cccc(O)c1)[C@@H](c1cccc(O)c1)C(C)CC (stereo partly drawn)

- relative binding affinity (RBA) [2]: 15
Compound: CC(C)[C@@H](c1cccc(O)c1)[C@@H](c1cccc(O)c1)C(C)C

- inhibition [9]: 39%
- inhibition [3]: 51%
- Effect [12]: 40.1
- inhibition [13]: 20%
- Effect [6]: 30.2
- Effect [7]: 14.5
- Effect [8]: 32.7
- inhibition [8]: 43%
- Effect [11]: 34.1
- relative binding affinity (RBA) [2]: 11
Compound: CC[C@H](c1cccc(O)c1)[C@@H](CC)c1cccc(O)c1

- relative binding affinity (RBA) [2]: 25
Compound: CC[C@H](c1ccc(O)cc1)[C@@H](CC)c1ccc(O)cc1

- relative binding affinity (RBA) [2]: 0.7
Compound: CC(C)(C)[C@H](c1cccc(O)c1)[C@H](c1cccc(O)c1)C(C)(C)C

- relative binding affinity (RBA) [2]: 1.5
Compound: CC(C)C[C@H](c1ccc(O)cc1)[C@@H](CC(C)C)c1ccc(O)cc1

- relative binding affinity (RBA) [2]: 5
Compound: CCC(C)[C@@H](c1ccc(O)cc1)[C@@H](c1ccc(O)cc1)C(C)CC (stereo partly drawn)

- relative binding affinity (RBA) [2]: 8
Compound: CCC[C@H](c1ccc(O)cc1)[C@@H](CCC)c1ccc(O)cc1
